Experimental data from ChEMBL document CHEMBL1122777, “Effect of tellurium position on the myocardial uptake of radioiodinated 18-iodotellura-17-octadecenoic acid analogues” (1984).

Columns and labels:
Rattus norvegicus [1] = experiment: Liver uptake after 1 day was determined in female Fischer rats after [125I]-labeled compound complexed with bovine serum albumin was injected intravenously; type: functional
Procedure, shortened: (§1)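 Female Fischer 344 rats (fed ad libitum) under ether anaesthesia received the ¹²⁵I fatty acid in a lateral tail vein. Dose was ~3.8–4.8 μCi per rat (sp act ~125–240 mCi/mmol), given in 0.5 mL 6% bovine albumin (final ethanol 10%) after filtration. Four rats per time point were used. Tissue radioactivity is % injected dose/g, mean with range, calculated against standards of the injected solution.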

Rattus norvegicus [2] = experiment: Liver uptake after 2 hr was determined in female Fischer rats after [125I]-labeled compound complexed with bovine serum albumin was injected intravenously; type: functional; procedure, shortened: as §1
Rattus norvegicus [3] = experiment: Liver uptake after 4 hr was determined in female Fischer rats after [125I]-labeled compound complexed with bovine serum albumin was injected intravenously; type: functional; procedure, shortened: as §1
Rattus norvegicus [4] = experiment: Liver uptake after 5 min was determined in female Fischer rats after [125I]-labeled compound complexed with bovine serum albumin was injected intravenously; type: functional; procedure, shortened: as §1
Rattus norvegicus [5] = experiment: Liver uptake after 60 min was determined in female Fischer rats after [125I]-labeled compound complexed with bovine serum albumin was injected intravenously; type: functional; procedure, shortened: as §1
Rattus norvegicus [6] = experiment: Lungs uptake after 1 day was determined in female Fischer rats after [125I]-labeled compound complexed with bovine serum albumin was injected intravenously; type: functional; procedure, shortened: as §1
Rattus norvegicus [7] = experiment: Lungs uptake after 30 min was determined in female Fischer rats after [125I]-labeled compound complexed with bovine serum albumin was injected intravenously; type: functional; procedure, shortened: as §1
Rattus norvegicus [8] = experiment: Lungs uptake after 3 days was determined in female Fischer rats after [125I]-labeled compound complexed with bovine serum albumin was injected intravenously; type: functional; procedure, shortened: as §1
Rattus norvegicus [9] = experiment: Lungs uptake after 4 hr was determined in female Fischer rats after [125I]-labeled compound complexed with bovine serum albumin was injected intravenously; type: functional; procedure, shortened: as §1
Rattus norvegicus [10] = experiment: Lungs uptake after 5 min was determined in female Fischer rats after [125I]-labeled compound complexed with bovine serum albumin was injected intravenously; type: functional; procedure, shortened: as §1
Rattus norvegicus [11] = experiment: Lungs uptake after 60 min was determined in female Fischer rats after [125I]-labeled compound complexed with bovine serum albumin was injected intravenously; type: functional; procedure, shortened: as §1
Rattus norvegicus [12] = experiment: Thyroid uptake after 1 day was determined in female Fischer rats after [125I]-labeled compound complexed with bovine serum albumin was injected intravenously; type: functional
Procedure, shortened: (§2)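 Female Fischer 344 rats with free access to food and water. The 125I-labelled fatty acid (~3.8–4.8 μCi; sp act. ~125–240 mCi/mmol) was complexed with 6% bovine serum albumin (10% final ethanol), filtered, and 0.5 mL was injected via a lateral tail vein under ether anaesthesia. Four rats per time point. Values are mean % injected dose/g, calculated against injectate standards. Thyroid weight was taken as 7.5 mg/100 g body weight.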

Rattus norvegicus [13] = experiment: Thyroid uptake after 2 hr was determined in female Fischer rats after [125I]-labeled compound complexed with bovine serum albumin was injected intravenously; type: functional; procedure, shortened: as §2
Rattus norvegicus [14] = experiment: Thyroid uptake after 4 hr was determined in female Fischer rats after [125I]-labeled compound complexed with bovine serum albumin was injected intravenously; type: functional; procedure, shortened: as §2
Rattus norvegicus [15] = experiment: Heart uptake after 60 min was determined in female Fischer rats after [125I]-labeled compound complexed with bovine serum albumin was injected intravenously; type: functional; procedure, shortened: as §1
Rattus norvegicus [16] = experiment: Blood uptake after 1 day was determined in female Fischer rats after [125I]-labeled compound complexed with bovine serum albumin was injected intravenously; type: functional; procedure, shortened: as §1
Rattus norvegicus [17] = experiment: Blood uptake after 2 hr was determined in female Fischer rats after [125I]-labeled compound complexed with bovine serum albumin was injected intravenously; type: functional; procedure, shortened: as §1
Rattus norvegicus [18] = experiment: Blood uptake after 30 min was determined in female Fischer rats after [125I]-labeled compound complexed with bovine serum albumin was injected intravenously; type: functional; procedure, shortened: as §1
Rattus norvegicus [19] = experiment: Blood uptake after 4 hr was determined in female Fischer rats after [125I]-labeled compound complexed with bovine serum albumin was injected intravenously; type: functional; procedure, shortened: as §1
Rattus norvegicus [20] = experiment: Blood uptake after 5 min was determined in female Fischer rats after [125I]-labeled compound complexed with bovine serum albumin was injected intravenously; type: functional; procedure, shortened: as §1
Rattus norvegicus [21] = experiment: Blood uptake after 60 min was determined in female Fischer rats after [125I]-labeled compound complexed with bovine serum albumin was injected intravenously; type: functional; procedure, shortened: as §1
Rattus norvegicus [22] = experiment: Heart uptake after 1 day was determined in female Fischer rats after [125I]-labeled compound complexed with bovine serum albumin was injected intravenously; type: functional; procedure, shortened: as §1
Rattus norvegicus [23] = experiment: Heart uptake after 2 hr was determined in female Fischer rats after [125I]-labeled compound complexed with bovine serum albumin was injected intravenously; type: functional; procedure, shortened: as §1
Rattus norvegicus [24] = experiment: Heart uptake after 30 min was determined in female Fischer rats after [125I]-labeled compound complexed with bovine serum albumin was injected intravenously; type: functional; procedure, shortened: as §1
Rattus norvegicus [25] = experiment: Heart uptake after 5 min was determined in female Fischer rats after [125I]-labeled compound complexed with bovine serum albumin was injected intravenously; type: functional; procedure, shortened: as §1
[26] = Ratio of heart to blood uptake after 120 min was determined in female Fischer rats after [125I]-labeled compound complexed with bovine serum albumin was injected intravenously; type: functional
Procedure, shortened: (§3)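 Female Fischer 344 rats (food and water ad libitum) given the 125I-labelled fatty acid in 6% bovine albumin with 10% final ethanol, filtered, 0.5 mL into a lateral tail vein under ether anaesthesia. Four rats per time point. Tissue activity expressed as % injected dose/g against assayed injectate standards. Mean heart/tissue ratios were calculated from mean %ID/g values.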

[27] = Ratio of heart to blood uptake after 240 min was determined in female Fischer rats after [125I]-labeled compound complexed with bovine serum albumin was injected intravenously; type: functional; procedure, shortened: as §3
[28] = Ratio of heart to blood uptake after 5 min was determined in female Fischer rats after [125I]-labeled compound complexed with bovine serum albumin was injected intravenously; type: functional; procedure, shortened: as §3
[29] = Ratio of heart to blood uptake after 60 min was determined in female Fischer rats after [125I]-labeled compound complexed with bovine serum albumin was injected intravenously; type: functional; procedure, shortened: as §3
[30] = Ratio of heart to kidneys uptake after 120 min was determined in female Fischer rats after [125I]-labeled compound complexed with bovine serum albumin was injected intravenously; type: functional, Heart/Kidney; procedure, shortened: as §3
[31] = Ratio of heart to kidneys uptake after 240 min was determined in female Fischer rats after [125I]-labeled compound complexed with bovine serum albumin was injected intravenously; type: functional, Heart/Kidney; procedure, shortened: as §3
[32] = Ratio of heart to kidneys uptake after 30 min was determined in female Fischer rats after [125I]-labeled compound complexed with bovine serum albumin was injected intravenously; type: functional, Heart/Kidney; procedure, shortened: as §3
[33] = Ratio of heart to kidneys uptake after 5 min was determined in female Fischer rats after [125I]-labeled compound complexed with bovine serum albumin was injected intravenously; type: functional, Heart/Kidney; procedure, shortened: as §3
[34] = Ratio of heart to kidneys uptake after 60 min was determined in female Fischer rats after [125I]-labeled compound complexed with bovine serum albumin was injected intravenously; type: functional, Heart/Kidney; procedure, shortened: as §3
[35] = Ratio of heart to liver uptake after 5 min was determined in female Fischer rats after [125I]-labeled compound complexed with bovine serum albumin was injected intravenously; type: functional; procedure, shortened: as §3
[36] = Ratio of heart to liver uptake after 240 min was determined in female Fischer rats after [125I]-labeled compound complexed with bovine serum albumin was injected intravenously; type: functional; procedure, shortened: as §3
[37] = Ratio of heart to lungs uptake after 240 min was determined in female Fischer rats after [125I]-labeled compound complexed with bovine serum albumin was injected intravenously; type: functional; procedure, shortened: as §3
[38] = Ratio of heart to lungs uptake after 30 min was determined in female Fischer rats after [125I]-labeled compound complexed with bovine serum albumin was injected intravenously; type: functional; procedure, shortened: as §3
[39] = Ratio of heart to lungs uptake after 5 min was determined in female Fischer rats after [125I]-labeled compound complexed with bovine serum albumin was injected intravenously; type: functional; procedure, shortened: as §3
[40] = Ratio of heart to lungs uptake after 60 min was determined in female Fischer rats after [125I]-labeled compound complexed with bovine serum albumin was injected intravenously; type: functional; procedure, shortened: as §3
[41] = Ratio of heart to liver uptake after 30 min was determined in female Fischer rats after [125I]-labeled compound complexed with bovine serum albumin was injected intravenously; type: functional; procedure, shortened: as §3

Compound `O=C(O)CCCCCCC[Te]CCCCCCC/C=C/I` has an Injected dose/g (Rattus norvegicus [1]) of 1.64%, an Injected dose/g (Rattus norvegicus [2]) of 4.66% and an Injected dose/g (Rattus norvegicus [3]) of 3.76%. It also gave an Injected dose/g (Rattus norvegicus [4]) of 6.41%, an Injected dose/g (Rattus norvegicus [5]) of 4.87% and an Injected dose/g (Rattus norvegicus [6]) of 0.55%. For the same compound, the Injected dose/g (Rattus norvegicus [7]) was 1.52%, the Injected dose/g (Rattus norvegicus [8]) was 0.34% and the Injected dose/g (Rattus norvegicus [9]) was 1.21%. The Injected dose/g (Rattus norvegicus [10]) was 1.63%, the Injected dose/g (Rattus norvegicus [11]) was 1.57% and the Injected dose/g (Rattus norvegicus [12]) was 294%. It also gave an Injected dose/g (Rattus norvegicus [13]) of 38.5%, an Injected dose/g (Rattus norvegicus [14]) of 66.9% and an Injected dose/g (Rattus norvegicus [15]) of 5.17%. The Injected dose/g (Rattus norvegicus [16]) was 0.46%, the Injected dose/g (Rattus norvegicus [17]) was 0.44% and the Injected dose/g (Rattus norvegicus [18]) was 0.45%. The Injected dose/g (Rattus norvegicus [19]) was 0.53%, the Injected dose/g (Rattus norvegicus [20]) was 0.23% and the Injected dose/g (Rattus norvegicus [21]) was 0.36%. It also gave an Injected dose/g (Rattus norvegicus [22]) of 0.86%, an Injected dose/g (Rattus norvegicus [23]) of 3.9% and an Injected dose/g (Rattus norvegicus [24]) of 3.76%. For the same compound, the Injected dose/g (Rattus norvegicus [25]) was 4.83%, the Ratio [26] was 9 and the Ratio [27] was 4. For the same compound, the Ratio [28] was 21, the Ratio [29] was 14 and the Ratio [30] was 3.1. It also gave a Ratio [31] of 2.9, a Ratio [32] of 3.7 and a Ratio [33] of 3.1. The Ratio [34] was 3.4, the Ratio [35] was 0.75 and the Ratio [36] was 0.93. It also gave a Ratio [37] of 2.9, a Ratio [38] of 2.5 and a Ratio [39] of 2.9. The Ratio [40] was 3.3 and the Ratio [41] was 0.66.
Compound `O=C(O)CCCCCCCCC[Te]CCCCC/C=C/I` has an Injected dose/g (Rattus norvegicus [1]) of 0.52%, an Injected dose/g (Rattus norvegicus [2]) of 3.47% and an Injected dose/g (Rattus norvegicus [3]) of 2.52%. For the same compound, the Injected dose/g (Rattus norvegicus [4]) was 8.33%, the Injected dose/g (Rattus norvegicus [5]) was 5.15% and the Injected dose/g (Rattus norvegicus [6]) was 0.76%. It also gave an Injected dose/g (Rattus norvegicus [7]) of 2.06%, an Injected dose/g (Rattus norvegicus [8]) of 0.32% and an Injected dose/g (Rattus norvegicus [9]) of 1.59%. It also gave an Injected dose/g (Rattus norvegicus [10]) of 2.49%, an Injected dose/g (Rattus norvegicus [11]) of 2.07% and an Injected dose/g (Rattus norvegicus [12]) of 221%. For the same compound, the Injected dose/g (Rattus norvegicus [13]) was 45%, the Injected dose/g (Rattus norvegicus [14]) was 72% and the Injected dose/g (Rattus norvegicus [15]) was 3.63%. For the same compound, the Injected dose/g (Rattus norvegicus [16]) was 0.62%, the Injected dose/g (Rattus norvegicus [17]) was 0.81% and the Injected dose/g (Rattus norvegicus [18]) was 0.66%. It also gave an Injected dose/g (Rattus norvegicus [19]) of 1.03%, an Injected dose/g (Rattus norvegicus [20]) of 0.45% and an Injected dose/g (Rattus norvegicus [21]) of 0.67%. It also gave an Injected dose/g (Rattus norvegicus [22]) of 0.69%, an Injected dose/g (Rattus norvegicus [23]) of 3.8% and an Injected dose/g (Rattus norvegicus [24]) of 3.05%. It also gave an Injected dose/g (Rattus norvegicus [25]) of 3.09%, a Ratio [26] of 5 and a Ratio [27] of 2. For the same compound, the Ratio [28] was 7, the Ratio [29] was 5 and the Ratio [30] was 2.5. For the same compound, the Ratio [31] was 1.7, the Ratio [32] was 1.5 and the Ratio [33] was 1.4. The Ratio [34] was 1, the Ratio [35] was 0.37 and the Ratio [36] was 0.97. It also gave a Ratio [37] of 1.5, a Ratio [38] of 1.6 and a Ratio [39] of 1.2. For the same compound, the Ratio [40] was 1.8 and the Ratio [41] was 0.47.
